This sample holds only a part of the variants without activity.

This is an account of results in the RNAGym collection of RNA variant scans (doi:10.1126/science.aae0568).

To fix the notation:
B1: tRNA (parent)
chain: GUUCCGUUGGCGUAAUGGUAACGCGUCUCCCUCCUAAGGAGAAGACUGCGGGUUCGAGUCCCGUACGGAACG

The variants in the data set derive from B1. In words: yeast fitness relative to wild type (ratio to wild type); higher = fitter; tRNA-Arg(CCU), competitive growth, 37 C, YPD. In short, it runs like this:
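Amplicons of the tRNA-Arg(CCU) gene were sequenced, 100-nucleotide paired-end, from the start population and from each end population of a pooled yeast competition. The competition, in six parallel replicates, lasted 24 hours in YPD at 37°C. Fitness relative to wild type was calculated from changes in genotype frequencies. Genotypes had to have ≥ 100 starting reads, and estimates < 0.5 were set to 0.5.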
For C11G G41C A42C A43U, the yeast fitness was ≤ 0.5.

Take C30U C49U: the yeast fitness amounted to 0.862.

As for G25A C30U U54A, the yeast fitness came out at 0.533.

On to C4A U53C, for which the yeast fitness turned out to be 0.691.

For G9C C27U A40U A65G, the yeast fitness was ≤ 0.5.

Regarding G6C A14C, the yeast fitness was determined as 0.596.

C61A U64C: the yeast fitness came out at 0.801.

Consider C4G C5G U26C A43G, for which the yeast fitness was ≤ 0.5.

Regarding U7A G10A A40G C60U, the yeast fitness is ≤ 0.5.

On to C27G A65G C66G, for which the yeast fitness was ≤ 0.5.

With G18A U19A G63A, the yeast fitness is ≤ 0.5.

Consider A40G G41A, for which the yeast fitness is 0.825.

As to C11A C27A A40C A43G G48C A65G, the yeast fitness amounted to 0.541.

Consider C29G U54A, for which the yeast fitness was ≤ 0.5.

As to C4G U13C G39C, the yeast fitness was ≤ 0.5.

G10A U19A G44C U54G C55U: the yeast fitness was ≤ 0.5.

For C4A A14C, the yeast fitness was determined as 0.591.

On to G12A C30G U47C U54C, for which the yeast fitness is ≤ 0.5.

Turning to C11A C62A A70U, the yeast fitness is ≤ 0.5.

On to G9A C27G A40G G68A, for which the yeast fitness was ≤ 0.5.

As to G12A A42G A65U, the yeast fitness was ≤ 0.5.

For the variant C22A C27A A36U G39C, the yeast fitness is ≤ 0.5.

Consider G25A C29U C31U, for which the yeast fitness turned out to be 0.57.

On to C5G A15G A36G A43G, for which the yeast fitness was 0.593.

A20U U35C A57G: the yeast fitness worked out at 0.546.

As to U32G C46U, the yeast fitness worked out at 0.562.

Turning to C31A A70G, the yeast fitness was found to be 0.811.

With C22U U26A C29U A43C G52C U53A, the yeast fitness is ≤ 0.5.

Consider C11U U13C, for which the yeast fitness stood at 0.954.

On to C5A G38C A42G, for which the yeast fitness was 0.582.

With C5G A20G A42G C66G, the yeast fitness is ≤ 0.5.

Turning to G38C G39C G56C G68A, the yeast fitness was ≤ 0.5.

As for C30U C33A G63C U64C, the yeast fitness was ≤ 0.5.

Regarding G9C C22G C33G G63C A70G, the yeast fitness stood at 0.6.

For the variant U13C C24U U53A C66U, the yeast fitness was ≤ 0.5.

C11G U13C A14G G17A G48C C62U C66G A70G: the yeast fitness is ≤ 0.5.

As to U28C C31U A36G G63C, the yeast fitness is ≤ 0.5.

Turning to U13C G18A G41A C62G A65U, the yeast fitness was 0.619.

As for C11U A37G G52C A70U, the yeast fitness is ≤ 0.5.

In the case of G17A G41C, the yeast fitness came out at 0.816.

C5U C29U A43U: the yeast fitness was determined as 0.89.

With C5G U13G G18C A21C C60G A65U C66U, the yeast fitness was ≤ 0.5.

As for G12C G48A A69U, the yeast fitness amounted to 0.836.

Consider C5G A14U G38C G39C C61U, for which the yeast fitness is ≤ 0.5.

Regarding C4A C5G A15G G23C C30U, the yeast fitness was ≤ 0.5.

Take C5G C55U C61A: the yeast fitness was 0.605.

Turning to C22G U26G C66U, the yeast fitness was ≤ 0.5.

Regarding U16C A57C, the yeast fitness came out at 0.674.

Turning to C31U A42G G50A, the yeast fitness is 0.629.

In the case of U26G C31G A36U G41A A45C, the yeast fitness was ≤ 0.5.

U2G U13A U28A G39A G48A C61G C66G: the yeast fitness was ≤ 0.5.

Take C4A G17C C49U C62G: the yeast fitness was ≤ 0.5.

G9C A42G G52A: the yeast fitness is ≤ 0.5.

Regarding U13G A70U, the yeast fitness was found to be 1.11.

As to U2A C30G G58C C66G, the yeast fitness is ≤ 0.5.

For the variant G10C G12C G17U G39A C61U A69C, the yeast fitness is ≤ 0.5.

Regarding A57U G67A, the yeast fitness turned out to be 0.84.

With U19A G67A A70U, the yeast fitness came out at 0.691.

For the variant C33G U47C G52C C61U, the yeast fitness was ≤ 0.5.

On to G17C A45C G48A U59A A70C, for which the yeast fitness is ≤ 0.5.

With U3A A14C A37C, the yeast fitness is ≤ 0.5.

Regarding C22G C62U A69U, the yeast fitness worked out at 0.591.

As for U8G G12A G38A A69U, the yeast fitness was ≤ 0.5.

For the variant U3A A21C C24G C49U A65C, the yeast fitness is ≤ 0.5.

With C5G G25A U28G G38C C62G C66U, the yeast fitness was ≤ 0.5.

With G18A G41C U53A, the yeast fitness stood at 0.557.

On to C4A C5U U8C U47C U64A, for which the yeast fitness is ≤ 0.5.

U13C C60A: the yeast fitness is 0.685.

As for C11U A15U A65U, the yeast fitness is ≤ 0.5.

For the variant A15G G23A G25A G38A, the yeast fitness was 0.746.

Regarding U13A C61U A70G, the yeast fitness stood at 0.633.

Regarding C11U U16G, the yeast fitness came to 0.823.

For C4U U47G, the yeast fitness turned out to be 0.616.

On to U8A C29G C62G, for which the yeast fitness is 0.576.

Consider U19C C27G C29A C33A A43C, for which the yeast fitness was ≤ 0.5.

For C24U C31G A43G, the yeast fitness was determined as 0.69.

U8A G9A C24G A69G: the yeast fitness was ≤ 0.5.

Take U3A G6U G12C C22A C55G: the yeast fitness was ≤ 0.5.

For U59A G67C, the yeast fitness stood at 0.813.

Consider U3A A43G, for which the yeast fitness is 0.919.

Take U3A A70U: the yeast fitness came out at 0.86.

Take A14U A21U C49U G67C: the yeast fitness was ≤ 0.5.

Regarding U28A A43C G48A A70C, the yeast fitness came out at 0.577.

In the case of G12A A20C U54C C62U A70G, the yeast fitness is ≤ 0.5.

Turning to A15U C24U, the yeast fitness was 0.627.

On to G6C U54C C66A, for which the yeast fitness stood at 0.6.

Turning to U2G C22G C27G C30A U32G C55G, the yeast fitness is ≤ 0.5.

C34U C55G G63A: the yeast fitness is ≤ 0.5.

Consider C11G A14G A21U A40U U54A C55U, for which the yeast fitness was ≤ 0.5.

Consider G39A U59C, for which the yeast fitness was found to be 0.956.

On to G10A A57U U59A A65C, for which the yeast fitness stood at 0.561.

Turning to G38C C55G A69C, the yeast fitness worked out at 0.579.

As for G10A U26A C27U C29A A65G G68C, the yeast fitness was 0.563.

On to C22G C29G C66A A69U, for which the yeast fitness was ≤ 0.5.

For the variant U47C C60A C61G A69U, the yeast fitness is ≤ 0.5.

As for U32C C60G C62G, the yeast fitness was ≤ 0.5.

For C4U G10A C24U C61A, the yeast fitness amounted to 0.623.

U3G A14C A20U: the yeast fitness is ≤ 0.5.

With C11A A21C C30U, the yeast fitness is 0.678.

With C11A U16C U32G A36G C49G C55A, the yeast fitness came out at 0.53.

Take G25C G51A G67A: the yeast fitness came to 0.73.

Turning to G44A U54A, the yeast fitness worked out at 0.61.

As for A15U C31G U53A C55U G68U, the yeast fitness is ≤ 0.5.

U28G A37C C55U A65U: the yeast fitness is ≤ 0.5.

On to C22G G25A C61U, for which the yeast fitness was 0.647.

With C4A A40G, the yeast fitness came to 0.828.

Turning to C33G U47A C61U A69U, the yeast fitness is 0.573.

Consider C24U A45G A57G, for which the yeast fitness was found to be 0.787.

For C5A A14G C24A, the yeast fitness is 0.565.

On to G12A U32C A42C G44C A69C, for which the yeast fitness was ≤ 0.5.

For the variant U2C C11U G12A A15G U54C C66U G68C A69U, the yeast fitness is ≤ 0.5.

With C4A G23A C31G A40C G48C C66A, the yeast fitness is ≤ 0.5.

A14C C31U G50A C55G C62A: the yeast fitness was ≤ 0.5.

Regarding G9C A36U A40U G44A G63A A69C, the yeast fitness was ≤ 0.5.

For the variant C11U A43U A45C G67C, the yeast fitness was ≤ 0.5.

Take G17A U32A C49U C62A G67C: the yeast fitness is ≤ 0.5.

A20U G38C C61G A69G: the yeast fitness is ≤ 0.5.

U16G U47A G52A: the yeast fitness is ≤ 0.5.

In the case of A15U G23C C33A C66U G68C, the yeast fitness is ≤ 0.5.

As for A14G A15U U28A C33G G41C G56A, the yeast fitness came to 0.589.

In the case of C24U C55A U59G A65C, the yeast fitness is ≤ 0.5.

Turning to A20U A43U, the yeast fitness came out at 0.905.

As for U2C U16G G51A, the yeast fitness turned out to be 0.588.

On to G44C C61A C62U C66U, for which the yeast fitness is ≤ 0.5.

On to C5U U16A C46A, for which the yeast fitness was 1.07.

For the variant C5U A43U, the yeast fitness was 0.918.

For A21U A37U A45C G51A G67A, the yeast fitness worked out at 0.67.

For the variant G18C U53G C60A, the yeast fitness was ≤ 0.5.

On to A21C C29G A36G C46U G58A, for which the yeast fitness amounted to 0.535.

On to U2A C5G U53A C66U, for which the yeast fitness is ≤ 0.5.

For the variant U8A G44C, the yeast fitness was found to be 0.788.

As for A15U G50A C55G, the yeast fitness stood at 0.666.

In the case of A15G G41A U53G, the yeast fitness is ≤ 0.5.

Consider C22A C29G G38C A65U, for which the yeast fitness was ≤ 0.5.

Consider A45U G63C A65G, for which the yeast fitness was 0.647.

For U7A A20G G23A U26G G67A, the yeast fitness was ≤ 0.5.

Regarding G48A G50C, the yeast fitness came to 1.07.

In the case of G23A C27A, the yeast fitness was 0.821.

Turning to U7A G39C C46G C49U C62U, the yeast fitness was ≤ 0.5.

For G18A U32A G44A A65C, the yeast fitness was ≤ 0.5.

As to C24U A37U A65U A69C, the yeast fitness is ≤ 0.5.

With G10C A14U G25A C27U U53C, the yeast fitness was ≤ 0.5.

C5A C11U: the yeast fitness was 0.856.

On to G18A G23C C29U C31G, for which the yeast fitness was ≤ 0.5.

In the case of C5G C62U A69C, the yeast fitness worked out at 0.708.

Consider C27U G38A G48C, for which the yeast fitness worked out at 0.562.

For the variant C5A C29U A36U C66U G67A, the yeast fitness was ≤ 0.5.

Regarding A14C G18A C31G C33U A37C A65U, the yeast fitness was ≤ 0.5.

Consider U3C A15G C30A A57G, for which the yeast fitness is ≤ 0.5.

Consider U8C A45C C62G A65C, for which the yeast fitness is ≤ 0.5.

For the variant C5G C11U A70C, the yeast fitness is ≤ 0.5.

In the case of C61A U64A A69U, the yeast fitness came to 0.558.

On to U3G G6C C30U C33G A36C A40U, for which the yeast fitness was ≤ 0.5.

In the case of C33G A37C A45C, the yeast fitness was ≤ 0.5.

Turning to U2A A57U C61U C66G, the yeast fitness is ≤ 0.5.

Consider G56U A57G G68U, for which the yeast fitness is ≤ 0.5.

As for U13A C24A C61A A69U, the yeast fitness turned out to be 0.505.

As to U19C A57U, the yeast fitness was found to be 0.658.

On to C31G A36U C46U A65C, for which the yeast fitness stood at 0.74.

U13A A21U C22G U32C A42C G48C C55G: the yeast fitness was ≤ 0.5.

As for U3G U16C G39C A45C C49G A69U, the yeast fitness was ≤ 0.5.

In the case of C27U C33G A43G, the yeast fitness was ≤ 0.5.

Take C4U C29U G50A G63A: the yeast fitness was ≤ 0.5.

As for U8C C46G, the yeast fitness was found to be 1.04.

For U2A G6A C11G C49U A65U, the yeast fitness is ≤ 0.5.

Turning to C11U A21C A37U A42G A69C A70G, the yeast fitness is ≤ 0.5.

As to G56A C66U, the yeast fitness is 1.1.
